Source: ChEMBL document CHEMBL3351944 (J Nat Prod, 2014)

What was measured:
[1] = biological target: T1, Kappa-type opioid receptor (Homo sapiens, UniProt P41145); test: Agonist activity at human kappa opioid receptor expressed CHO cells co-expressing Galphaq16 assessed as calcium mobilization by fluorescence assay; assay type: functional, cell-based
Outline: (§1)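 CHO cells stably expressing KOP and Gαq16, grown overnight at 37 °C. Loaded with Calcium 5 dye in HBSS with 20 mM HEPES, 0.25% BSA, 1% DMSO, […], 1 h at 37 °C. Compounds added as 10× dilutions, top 10 μM. Fluorescence change over baseline recorded for 60 s. 10-point curves in duplicate, n = 2. Nonlinear regression gave EC50 and Emax.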

[2] = test system: MCF7; test: Antiproliferative activity against human MCF7 cells assessed as growth inhibition after 72 hrs by MTS/PMS assay; assay type: functional, cell-based; settings: MCF7, 72 h
Outline: (§2)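 MCF7 cells seeded at 2000/well and left to attach overnight. Six-point curves in duplicate over 100 nM–100 μM for test compounds and 1 nM–1 μM for geldanamycin, 1% DMSO final, 72 h at 37 °C. Growth read by MTS/PMS and normalized to 1% DMSO controls. At least two independent experiments; nonlinear regression gave IC50 and % inhibition.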

[3] = test system: MCF7; test: Antiproliferative activity against human MCF7 cells assessed as growth inhibition after 72 hrs by MTS/PMS assay relative to DNSO-treated control; assay type: functional; outline: as §2
[4] = biological target: T1, Kappa-type opioid receptor; test: Agonist activity at human kappa opioid receptor expressed CHO cells co-expressing Galphaq16 assessed as calcium mobilization by fluorescence assay relative to (-)-U69593; assay type: functional, cell-based; outline: as §1
[5] = test system: MDCK; test: Apparent permeability from basolateral side to apical in MDCK cells expressing MDR1 at 10 uM after 60 mins by LC/MS analysis; assay type: ADME, cell-based, Canis lupus familiaris; settings: dog, 1 h
[6] = test system: MDCK; test: Apparent permeability from basolateral side to apical in verapamil pretreated MDCK cells expressing MDR1 at 10 uM after 60 mins by LC/MS analysis; assay type: ADME, cell-based, Canis lupus familiaris; settings: dog, 1 h

T1 sequence (P41145 whole entry): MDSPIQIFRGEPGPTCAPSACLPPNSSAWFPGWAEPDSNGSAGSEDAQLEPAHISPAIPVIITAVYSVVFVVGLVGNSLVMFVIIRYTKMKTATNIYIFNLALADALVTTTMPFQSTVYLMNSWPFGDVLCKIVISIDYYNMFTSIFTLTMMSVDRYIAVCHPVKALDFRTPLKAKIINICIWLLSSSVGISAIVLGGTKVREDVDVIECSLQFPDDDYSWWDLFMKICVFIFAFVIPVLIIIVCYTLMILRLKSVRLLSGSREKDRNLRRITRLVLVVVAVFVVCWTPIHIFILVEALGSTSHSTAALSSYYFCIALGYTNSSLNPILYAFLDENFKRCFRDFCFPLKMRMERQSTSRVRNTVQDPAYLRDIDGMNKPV

| SMILES | EC50 [1] | IC50 [2] | inhibition (INH) [3] | Emax [4] | permeability [5] | permeability [6] |
| --- | --- | --- | --- | --- | --- | --- |
| COC(=O)[C@@H]1C[C@H](OC(C)=O)C(=O)[C@H]2[C@@]1(C)CC[C@H]1C(=O)O[C@H](CC3=CC(=O)C=CC3=O)C[C@]21C | 2500 nM | 6540 nM | 77% | 27% | – | – |
| O=C1C=CC(=O)C=C1 [BENZOQUINONE] | – | 2570 nM | 85% | – | – | – |
| COC(=O)[C@@H]1C[C@H](OC(C)=O)C(=O)[C@H]2[C@@]1(C)CC[C@H]1C(=O)O[C@H](CC3=CC(=O)C(OC)=C(OC)C3=O)C[C@]21C | > 10000 nM | 2700 nM | 86% | – | 5% | 47.2% |
| COC1=C2C[C@@H](C)C[C@H](OC)[C@H](O)[C@@H](C)/C=C(\C)[C@H](OC(N)=O)[C@@H](OC)/C=C\C=C(/C)C(=O)NC(=CC1=O)C2=O [GELDANAMYCIN] | – | 40 nM | 81% | – | – | – |
| COC(=O)[C@@H]1C[C@H](OC(C)=O)C(=O)[C@H]2[C@@]1(C)CC[C@H]1C(=O)O[C@H](c3ccoc3)C[C@]21C [SALVINORIN A] | – | > 100000 nM | – | – | 21.2% | 54.2% |
| COC(=O)[C@@H]1C[C@H](OC(C)=O)C(=O)[C@H]2[C@@]1(C)CC[C@H]1C(=O)O[C@H](CC3=CC(=O)C(OC)=CC3=O)C[C@]21C | > 10000 nM | 5840 nM | 83% | – | 9.7% | 38.4% |
| COc1cc2nc(N3CCN(C(=O)c4ccco4)CC3)nc(N)c2cc1OC [PRAZOSIN] | – | – | – | – | 6.7% | 35.5% |
| Cn1c(=O)c2c(ncn2C)n(C)c1=O [CAFFEINE] | – | – | – | – | 85.9% | 73% |
